Experimental data published in article PMC9898158 (Structure (London, England : 1993), 2022).
Structures can show the parent of a compound that is named as a salt. Where two headings read alike, the source gives them in different places.

What was measured:
[1] = test system: WT and CLPP−/− MDA-MB-231 cells; assay: Apoptotic onset check; assay type: cell-based, human
Procedure, shortened: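 WT and CLPP−/− MDA-MB-231 cells in DMEM/F-12 with 10% FBS and 2 mM L-glutamine were exposed to 1 μM test compound or DMSO for 24 hours. Morphology was checked by light microscopy and nuclei by DAPI fluorescence. Positive control was 2 μM doxorubicin or DMSO for 72 hours. Lysates were made by sonication in Dulbecco's PBS and protein-equalized, then run on SDS-PAGE, immunoblotted on PVDF and imaged on film.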

[2] = test system: MDA-MB-231 WT cells; assay: Growth inhibition profiling; assay type: cell-based, human; conditions: read-out: IC50 (nM), MDA-MB-231 WT
[3] = target: human ClpP (Homo sapiens, UniProt Q16740); assay: Casein-FITC degradation assay; assay type: biochemical; conditions: for Casein-FITC degradation h (at 2.5 μM ClpP): Hill coefficient, 2.5 μM ClpP protomer
[4] = test system: TFAM and Grp75 levels in MDA-MB-231 WT cells; assay: Western blot of TFAM and Grp75, MDA-MB-231 WT; assay type: cell-based, human; conditions: 1 μM, 24 hours
Procedure, shortened: (§1)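 MDA-MB-231 cells (WT or CLPP−/−) were grown in DMEM/F-12 with 10% FBS and 2 mM L-glutamine. They were treated for 24 hours with 1 μM test compound or 6 μM of a reference compound. Pellets were sonicated in Dulbecco's PBS and protein was equalized. TFAM and Grp75 were detected by SDS-PAGE, transfer to PVDF and western blotting, imaged by film.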

[5] = test system: MDA-MB-231 CLPP−/− cells; assay: Growth inhibition profiling; assay type: cell-based, human; conditions: read-out: IC50 (nM), MDA-MB-231 CLPP−/−
[6] = test system: HEK293 T-REx WT cells; assay: Growth inhibition profiling; assay type: cell-based, human; conditions: read-out: IC50 (nM), HEK293 T-REx WT
[7] = test system: TFAM and Grp75 levels in MDA-MB-231 CLPP−/− cells; assay: Western blot of TFAM and Grp75, MDA-MB-231 CLPP−/−; assay type: cell-based, human; conditions: 1 μM, 24 hours
Procedure, shortened: as §1

[8] = test system: MDA-MB-231 CLPX−/− cells; assay: Growth inhibition profiling; assay type: cell-based, human; conditions: read-out: IC50 (nM), MDA-MB-231 CLPX−/−
[9] = test system: HEK293 T-REx CLPX−/− cells; assay: Growth inhibition profiling; assay type: cell-based, human; conditions: read-out: IC50 (nM), HEK293 T-REx CLPX−/−
[10] = test system: HEK293 T-REx CLPP−/− cells; assay: Growth inhibition profiling; assay type: cell-based, human; conditions: read-out: IC50 (nM), HEK293 T-REx CLPP−/−
[11] = test system: MDA-MB-468; assay: One-dose NCI-60 screen, MDA-MB-468; assay type: cell-based, human; conditions: 10 μM, 48-hour exposure
Procedure, shortened: (§2)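 Run by NCI DCTD. Cells were seeded at 5,000–40,000/well in RPMI 1640 with 5% FBS and 2 mM L-glutamine and grown 24 h at 37 °C, 5% CO2. Test compound was added at 10 μM final for 48 h, with a time-zero plate kept. Cells were fixed with cold TCA (10% final for adherent, 16% for non-adherent) and stained with 0.4% SRB. Growth was calculated from A515 at 0 and 48 h.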

[12] = test system: COLO205; assay: One-dose NCI-60 screen, COLO205; assay type: cell-based, human; conditions: 10 μM, 48-hour exposure
Procedure, shortened: as §2

[13] = test system: MDA-MB-231; assay: One-dose NCI-60 screen, MDA-MB-231; assay type: cell-based, human; conditions: 10 μM, 48-hour exposure
[14] = target: ClpP (substrate TFAM lacking the MTS) (Homo sapiens, UniProt Q16740); assay: In vitro degradation assay using TFAM; assay type: biochemical; conditions: 20 μM compound, 13.5 μM TFAM, 15.5 μM ClpP, 37 °C, 0-5 h
[15] = Homo sapiens, HEK293-T-REx, 72 h

human ClpP, sequence (Q16740 57-277): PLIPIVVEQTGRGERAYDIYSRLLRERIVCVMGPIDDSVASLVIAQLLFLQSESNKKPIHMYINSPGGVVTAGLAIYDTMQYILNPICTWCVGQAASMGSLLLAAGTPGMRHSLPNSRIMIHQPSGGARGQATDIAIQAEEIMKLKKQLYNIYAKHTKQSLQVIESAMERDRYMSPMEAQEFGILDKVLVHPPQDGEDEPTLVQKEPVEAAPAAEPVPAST
ClpP (substrate TFAM lacking the MTS), sequence (Q16740 57-277): as above

SMILES	IC50 ([2]; 72 hr, SRB assay) [nM]	Casein-FITC degradation h (at 2.5 μM ClpP) [3]	IC50 ([5]; 72 hr, SRB assay) [nM]	IC50 ([6]; 72 hr, SRB assay) [nM]	IC50 ([8]; 72 hr, SRB assay) [nM]	IC50 ([9]; 72 hr, SRB assay) [nM]	IC50 ([10]; 72 hr, SRB assay) [nM]	lethality [11] [%]	IC50 ([2]; Homo sapiens, MDA-MB-231, 72 h) [nM]	Kd [3] [nM]	IC50 ([5]; Homo sapiens, MDA-MB-231, 72 h) [nM]	IC50 [6, 15] [nM]	IC50 ([8]; Homo sapiens, MDA-MB-231, 72 h) [nM]	IC50 [9, 15] [nM]	growth suppression [13] [%]	IC50 [10, 15] [nM]	also measured
C#Cc1cccc(CN2CCC3=C(C2)C(=O)N(Cc2ccc(Cl)cc2)C2=NCCN23)c1 [TR-27]	90.7 ± 1.7	8.1 ± 1.2	> 1000	46.1 ± 1.3	98.9 ± 1.7	57.7 ± 3.4	> 1000										ClpX level ([1]; 1 μM, 24 hours): reduced; signs of apoptosis (morphology, nuclear integrity, Mcl1, caspases 9, 3, 8) ([1]; 1 μM, 24 hours): absence of significant apoptosis; levels of TFAM and Grp75 [4]: reduced; levels of TFAM and Grp75 [7]: unchanged
Cn1c2c(c(=O)n(Cc3ccc(Cl)cc3)c1=O)CN(Cc1cccc(C#N)c1)CC2 [TR-57, 3-((3-(4-chlorobenzyl)-1-methyl-2,4-dioxo-1,2,3,4,7,8-hexahydropyrido[4,3-d]pyrimidin-6(5H)-yl)methyl)benzonitrile]		9.4 ± 7.8						15	19.3 ± 0.2	15.5 ± 12	> 1000	8.9 ± 0.2	19.9 ± 0.3	11.8 ± 0.4	68	> 1000	lethality [12]: 41%
N#Cc1cccc(CN2CCC3=C(C2)C(=O)N(Cc2ccc(Cl)cc2)C2=NCCN23)c1 [TR-65, 3-((4-(4-Chlorobenzyl)-5-oxo-1,2,4,5,8,9-hexahydroimidazo[1,2-a]pyrido[3,4-e]pyrimidin-7(6H)-yl)methyl)benzonitrile]		10.9 ± 2.5							9.4 ± 0.2	23.3 ± 9.1	> 1000	9.8 ± 0.3	9.4 ± 0.2	11 ± 0.2		> 1000	degradation of TFAM by compound-activated ClpP [14]: degradation of TFAM by TR-activated ClpP in a time-dependent manner
N#Cc1cccc(CN2CCc3ncn(Cc4ccc(Cl)cc4)c(=O)c3C2)c1 [TR-107]	29.4 ± 0.2	5.5 ± 0.7	> 1000	22.8 ± 0.7	27.4 ± 0.8	27 ± 2	> 1000	22							73		
N#Cc1cccc(CN2CCc3ncn(Cc4ccc(Br)cc4)c(=O)c3C2)c1 [TR-133, 3-([3-[(4-bromophenyl)methyl]-4-oxo-3H,4H,5H,6H,7H,8H-pyrido[4,3-d]pyrimidin-6-yl]methyl)benzonitrile]		6.2 ± 1.3							27.8 ± 0.4	29.1 ± 7.8	> 1000	20.7 ± 0.7	29.5 ± 0.7	26 ± 2		> 1000	
COc1cccc2c1C(=O)c1c(O)c3c(c(O)c1C2=O)C[C@@](O)(C(=O)CO)C[C@@H]3O[C@H]1C[C@H](N)[C@H](O)[C@H](C)O1 [doxorubicin, doxorubicin hydrochloride, reference compound]																	caspase 9 cleavage ([1]; 2 μM, 72 hrs, positive control): clearly showed caspase 9 cleavage
